Key:
P-RNase L21-732 = assay: STD-NMR binding; parameters: species or system porcine; settings: for STD-NMR signal (binding to P-RNase L): 10 μM P-RNase L21-732, 400 μM fragment; for STD-NMR binding to RNase L dimer: 2-5A in molar excess to RNase L; for STD-NMR binding with ATP/MgCl2: ATP/MgCl2 or mixture of 2-5A and ATP/MgCl2 in molar excess to RNase L; for STD-NMR binding to monomeric RNase L: absence of 2-5A
[1] = molecular target: porcine RNase L (P-RNase L) (Sus scrofa, UniProt A5H025); assay: FRET based enzyme assay of RNA substrate cleavage, P-RNase L; type: biochemical
[2] = molecular target: T1, human RNase L (H-RNase L) (Homo sapiens, UniProt Q05823); assay: FRET based enzyme assay of RNA substrate cleavage, H-RNase L; type: biochemical; settings: for IC50 against RNase L, in words: in vitro
T1 sequence (Q05823 1-741): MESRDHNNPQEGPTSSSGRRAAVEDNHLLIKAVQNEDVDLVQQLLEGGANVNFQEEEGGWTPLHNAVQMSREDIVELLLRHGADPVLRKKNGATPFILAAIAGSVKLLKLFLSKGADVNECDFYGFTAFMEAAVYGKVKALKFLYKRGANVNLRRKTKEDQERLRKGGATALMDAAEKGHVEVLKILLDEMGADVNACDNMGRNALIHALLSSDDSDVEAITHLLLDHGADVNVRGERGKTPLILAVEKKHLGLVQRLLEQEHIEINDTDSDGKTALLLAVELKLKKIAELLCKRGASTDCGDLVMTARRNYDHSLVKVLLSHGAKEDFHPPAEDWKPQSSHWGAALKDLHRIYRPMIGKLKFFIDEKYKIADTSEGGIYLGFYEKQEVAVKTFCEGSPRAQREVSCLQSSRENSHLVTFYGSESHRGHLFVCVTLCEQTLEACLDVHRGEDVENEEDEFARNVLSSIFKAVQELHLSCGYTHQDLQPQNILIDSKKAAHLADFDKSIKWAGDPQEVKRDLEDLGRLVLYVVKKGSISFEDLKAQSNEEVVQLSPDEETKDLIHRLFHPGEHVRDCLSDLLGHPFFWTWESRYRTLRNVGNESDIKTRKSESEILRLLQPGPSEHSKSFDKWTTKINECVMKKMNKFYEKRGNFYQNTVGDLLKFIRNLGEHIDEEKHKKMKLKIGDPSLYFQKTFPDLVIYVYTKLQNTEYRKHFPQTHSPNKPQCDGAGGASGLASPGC

RNase L [3] = settings: cited from earlier work
RNase L [4] = settings: cited from earlier work; remark: listed apart in the source
P-RNase L = assay: RNase L oligomerization assay; type: biochemical, porcine; settings: 40 μM compound, 2-5A up to 2 μM
Outline: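 Full-length porcine RNase L (0.8 μM) with 5 mM MgCl₂, preincubated ±test compound 15 min on ice. 2-5A then added for a further 15 min on ice. Cross-linked with DMS (120 mg/mL stock in 0.4 M triethanolamine-HCl, pH 8.5) 1 h at room temperature. Denatured in SDS/β-mercaptoethanol loading buffer at 95 °C for 5 min. Resolved by 4-12% gradient SDS-PAGE with Coomassie G-250 stain and imaged.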

H-RNase L = molecular target: T2, H-RNase L (Homo sapiens, UniProt Q05823); assay: RNase L mediated rRNA cleavage in intact A549 cells; type: cell-based; settings: 3-100 μM inhibitor, 4 h, then 20 μM trimeric 2-5A 2 h
T2 sequence (Q05823 1-741): T1 sequence (Q05823 1-741)

SMILES: O=C(O)c1ccc(Cl)nc1Cl [AC39661]
- STD-NMR signal (binding to P-RNase L) (P-RNase L21-732): positive

SMILES: CCCCOC(=O)c1ccc(O)cc1 [AC40357]
- STD-NMR signal (binding to P-RNase L) (P-RNase L21-732): positive
- inhibition of P-RNase L in vitro [1]: inhibited only H-RNase L
- inhibition of H-RNase L in vitro [2]: inhibited
- IC50 against RNase L, in words [2]: low millimolar

SMILES: Oc1ccc(Sc2ccc(O)cc2)cc1 [BTB10184]
- STD-NMR signal (binding to P-RNase L) (P-RNase L21-732): positive

SMILES: C[S+]([O-])c1sc(Cl)c2c1C(=O)CCC2 (centres unmarked) [KM05073]
- STD-NMR signal (binding to P-RNase L) (P-RNase L21-732): positive

SMILES: Cc1cc(C(=O)O)cc(Cl)n1 [RF03759]
- STD-NMR signal (binding to P-RNase L) (P-RNase L21-732): positive

SMILES: O=C(O)c1cc(O)c(O)c(O)c1Oc1cc2c(=O)oc3c(O)c(O)cc4c(=O)oc(c1O)c2c34 [VAL, valoneic acid dilactone]
- inhibition activity on RNase L in vitro, in words (RNase L [3]): nanomolar
- EC50 for RNase L in intact cells, in words (RNase L [4]): micromolar range

SMILES: O=c1c(O[C@@H]2O[C@H](CO)[C@H](O)[C@H](O)[C@H]2O)c(-c2ccc(O)c(O)c2)oc2cc(O)cc(O)c12 [hyperoside]
- suppression of 2-5A induced RNase L dimerization (cross-linking) (P-RNase L): did not suppress
- STD-NMR binding to RNase L dimer (P-RNase L21-732): positive STD signal
- STD-NMR binding with ATP/MgCl2 (P-RNase L21-732): remained positive
- STD-NMR binding to monomeric RNase L (P-RNase L21-732): directly interacts
- inhibitory activity against RNase L in intact cells (rRNA cleavage) (H-RNase L): did not show any inhibitory activity
- inhibition of P-RNase L in vitro [1]: inhibited
- effect of 2-5A concentration on potency against P-RNase L ([1]; 2-5A 1, 5 and 20 nM): does not seem to have an effect
- inhibition of H-RNase L in vitro [2]: inhibited
- effect of 2-5A concentration on potency against H-RNase L ([2]; 2-5A 1, 5 and 20 nM): does not seem to have an effect
- IC50 against RNase L, in words [2]: single-digit micromolar

SMILES: O=c1c(O)c(-c2ccc(O)cc2O)oc2cc(O)cc(O)c12 [morin]
- inhibition of P-RNase L in vitro [1]: not active
- inhibition of H-RNase L in vitro [2]: not active

SMILES: O=c1c(O)c(-c2cc(O)c(O)c(O)c2)oc2cc(O)cc(O)c12 [myricetin]
- STD-NMR binding to RNase L dimer (P-RNase L21-732): positive STD signal
- STD-NMR binding with ATP/MgCl2 (P-RNase L21-732): remained positive
- STD-NMR binding to monomeric RNase L (P-RNase L21-732): directly interacts
- inhibitory activity against RNase L in intact cells (rRNA cleavage) (H-RNase L): identical inhibitory activity to that of VAL
- inhibition of P-RNase L in vitro [1]: inhibited
- inhibition of H-RNase L in vitro [2]: inhibited

SMILES: O=C(CCc1ccc(O)cc1)c1c(O)cc(O)cc1O [phloretin]
- inhibition of H-RNase L in vitro [2]: inhibited

SMILES: CCN(CC)CCNC(=O)c1c(C)[nH]c(/C=C2\C(=O)Nc3ccc(F)cc32)c1C [sunitinib]
- IC50 against RNase L in vitro, in words (RNase L [3]): micromolar range

SMILES: O=c1cc(-c2ccc(O)cc2)oc2c([C@@H]3O[C@H](CO)[C@@H](O)[C@H](O)[C@H]3O)c(O)cc(O)c12 [vitexin]
- STD-NMR signal (binding to P-RNase L) (P-RNase L21-732): directly binds
- inhibitory activity against RNase L in intact cells (rRNA cleavage) (H-RNase L): did not show any inhibitory activity

From paper PMC10620946 (Journal of medicinal chemistry, 2021)
